Test results published in ChEMBL document CHEMBL1157059, “Eremophilane-type sesquiterpenes from the fungus Xylaria sp. BCC 21097” (J Nat Prod, 2010).
Values after ≈ are worked out from the molar mass of the structure shown.

What was measured:
[1] = tested on: Plasmodium falciparum; experiment: Antimalarial activity against Plasmodium falciparum K1 after 18 hrs by [G-3H]hypoxanthine uptake assay; format: functional, organism-based; conditions: K1, 18 h
Summary of the method: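 Plasmodium falciparum K1, a multidrug-resistant strain, tested by the microculture radioisotope technique.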

[2] = tested on: MCF7; experiment: Cytotoxicity against human MCF7 cells after 45 hrs by resazurin microplate assay; format: functional, cell-based; conditions: MCF7, 45 h
Summary of the method: (§1)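 Human cancer cell panel in the resazurin microplate assay: KB (oral epidermoid carcinoma), MCF-7 (breast cancer) and NCI-H187 (small-cell lung cancer).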

[3] = tested on: Candida albicans; experiment: Antifungal activity against Candida albicans after 45 hrs by resazurin microplate assay; format: functional, organism-based
[4] = tested on: NCI-H187; experiment: Cytotoxicity against human NCI-H187 cells after 45 hrs by resazurin microplate assay; format: functional, cell-based; conditions: NCI-H187, 45 h; summary of the method: as §1
[5] = tested on: KB; experiment: Cytotoxicity against human KB cells after 45 hrs by resazurin microplate assay; format: functional, cell-based; summary of the method: as §1
[6] = tested on: Mycobacterium tuberculosis; experiment: Antituberculosis activity against Mycobacterium tuberculosis H37Ra by green fluorescent protein microplate assay; format: functional
[7] = tested on: Vero; experiment: Cytotoxicity against african green monkey Vero cells by green fluorescent protein microplate assay; format: cell-based; conditions: Chlorocebus sabaeus
Summary of the method: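 Vero cells (African green monkey kidney […]) tested in the green fluorescent protein microplate assay (GFPMA), the same format the paper used for Mycobacterium tuberculosis H37Ra.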

Row | SMILES | IC50 [1] [µM] | IC50 [2] [µM] | IC50 [3] [µM] | IC50 [4] [µM] | IC50 [5] [µM] | MIC [6] [µM] | IC50 [7] [µM]
1 | C[C@H]1CC[C@@H]2O[C@@]23C[C@H]2OC(=O)C(CO)=C2C[C@]13C | > 38 | > 189 | > 189 | > 189 | > 189 | > 189 | > 189
2 | C=C1C(=O)O[C@@H]2C[C@]34O[C@H]3CC[C@H](C)[C@@]4(C)C[C@]12O | 13 | 10 | 7.8 | 5.8 | 10 | 47 (≈ 12.4 µg/mL) | 9.4
3 | C=C1C(=O)O[C@@H]2C[C@]3(O)[C@H](O)CC[C@H](C)[C@@]3(C)C[C@]12O | > 35 | 15 | > 177 | 7.2 | 5 | > 177 | 8.5
4 | C=C1C(=O)O[C@@H]2C[C@]3(O)[C@H](OC)CC[C@H](C)[C@@]3(C)C[C@]12O | 8.1 | 15 | > 169 | 3.8 | 21 | 42 (≈ 12.4 µg/mL) | 3.9
5 | CC1=C2C[C@]3(C)[C@@H](C)CC[C@@H](O)[C@@]3(O)C[C@H]2OC1=O [MAIRETOLIDE F] | > 38 | > 188 | > 188 | > 188 | > 188 | > 188 | > 188
